Experimental data taken from PMC9073569 (JAMA Network Open, 2022).
Where two headings read alike, the source gives them in different places.

Legend:
[1] = tested on: moderate to severe pruritus in patients receiving hemodialysis; test: 24-hour Worst Itching Intensity Numerical Rating Scale; assay type: in vivo, Japanese patients; conditions: week 8; for proportion of 4-point improvement in the NRS score: placebo 36%; for proportion of 3-point improvement in the NRS score: placebo 50%
Method in brief: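 Adults aged 20 or older with ESKD on hemodialysis 3 times weekly for at least 12 weeks, with weekly mean NRS above 4, were randomized double-blind. Test compound or placebo was given IV after each dialysis session for 8 weeks. Worst itch over the prior 24 h (0–10) was logged daily in an e-diary and averaged weekly. Proportions improving ≥3 or ≥4 points at week 8 were compared with placebo by Fisher exact test.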

[2] = tested on: patients with pruritus receiving hemodialysis; assay type: in vivo, Japanese patients; conditions: for Constipation / Death / Malaise / Other serious adverse drug reactions / Pyrexia: placebo 0; for Adverse events leading to Discontinuation / Nausea: placebo 1 (2); for Adverse events leading to Interruption / Arthralgia / Blood pressure decreased / Other serious adverse events: placebo 2 (3); for Dizziness / Procedural hypotension / Somnolence / Vomiting: placebo 3 (5); for Adverse drug reactions / Nasopharyngitis: placebo 7 (11); for Adverse events: placebo 42 (67); for drug-related serious AEs (kind of event): patients recovered after discontinuing or suspending use of the study drug
[3] = Plasma concentrations of difelikefalin; assay type: in vivo, Japanese patients; conditions: weeks 1, 4, and 7; LC-MS/MS
Method in brief: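 Test compound was given IV at 0.25, 0.5 or 1.0 μg/kg after each hemodialysis session, 3 times weekly, with volume set by dry weight. Plasma was sampled before the first dialysis (weeks 1, 2, 4, 7, 8), 5 min post-dose (weeks 1, 4, 7), before the second dialysis (weeks 1, 4, 7) and 1 h post-dose (week 7). Assay was LC-MS/MS; summaries included geometric means and geometric CV.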

[4] = cited from earlier work
[5] = tested on: pruritus in patients receiving hemodialysis; conditions: 0.5, 1.0, and 1.5 μg/kg; previous phase 2 trial in the US; cited from earlier work
[6] = 0.25 μg/kg iv 3 times a week, 8 weeks, n = 61
[7] = 0.5 μg/kg iv 3 times a week, 8 weeks, n = 61
[8] = 1.0 μg/kg iv 3 times a week, 8 weeks, n = 62

## difelikefalin
[1]; 0.25 μg/kg iv 3 times a week, n = 20 of 59
  proportion of 4-point improvement in the NRS score: 34%
[1]; 0.25 μg/kg iv 3 times a week, n = 31 of 59
  proportion of 3-point improvement in the NRS score: 53%
[1]; 0.5 μg/kg iv 3 times a week, n = 27 of 53
  proportion of 4-point improvement in the NRS score: 51%
[1]; 0.5 μg/kg iv 3 times a week, n = 32 of 53
  proportion of 3-point improvement in the NRS score: 60%
[1]; 1.0 μg/kg iv 3 times a week, n = 23 of 53
  proportion of 4-point improvement in the NRS score: 43%
[1]; 1.0 μg/kg iv 3 times a week, n = 30 of 53
  proportion of 3-point improvement in the NRS score: 57%
[2]; [6]
  Constipation: 5 (8) No. (%)
  Death: 0 No. (%)
  Malaise: 2 (3) No. (%)
  Other serious adverse drug reactions: 0 No. (%)
  Pyrexia: 2 (3) No. (%)
  Adverse events leading to Discontinuation: 0 No. (%)
  Nausea: 0 No. (%)
  Adverse events leading to Interruption: 0 No. (%)
  Arthralgia: 3 (5) No. (%)
  Blood pressure decreased: 0 No. (%)
  Other serious adverse events: 3 (5) No. (%)
  Dizziness: 3 (5) No. (%)
  Procedural hypotension: 4 (7) No. (%)
  Somnolence: 2 (3) No. (%)
  Vomiting: 1 (2) No. (%)
  Adverse drug reactions: 9 (15) No. (%)
  Nasopharyngitis: 8 (13) No. (%)
  Adverse events: 44 (72) No. (%)
[2]; 0.5 μg/kg group
  drug-related serious AEs (kind of event): Altered state of consciousness
[2]; [7]
  Constipation: 3 (5) No. (%)
  Death: 0 No. (%)
  Malaise: 2 (3) No. (%)
  Other serious adverse drug reactions: 1 (2) No. (%)
  Pyrexia: 4 (7) No. (%)
  Adverse events leading to Discontinuation: 4 (7) No. (%)
  Nausea: 1 (2) No. (%)
  Adverse events leading to Interruption: 5 (8) No. (%)
  Arthralgia: 5 (8) No. (%)
  Blood pressure decreased: 4 (7) No. (%)
  Other serious adverse events: 8 (13) No. (%)
  Dizziness: 3 (5) No. (%)
  Procedural hypotension: 3 (5) No. (%)
  Somnolence: 3 (5) No. (%)
  Vomiting: 1 (2) No. (%)
  Adverse drug reactions: 9 (15) No. (%)
  Nasopharyngitis: 6 (10) No. (%)
  Adverse events: 47 (77) No. (%)
[2]; 1.0 μg/kg group
  drug-related serious AEs (kind of event): obstruction in the small intestine
[2]; [8]
  Constipation: 7 (11) No. (%)
  Death: 0 No. (%)
  Malaise: 4 (6) No. (%)
  Other serious adverse drug reactions: 1 (2) No. (%)
  Pyrexia: 0 No. (%)
  Adverse events leading to Discontinuation: 5 (8) No. (%)
  Nausea: 4 (6) No. (%)
  Adverse events leading to Interruption: 5 (8) No. (%)
  Arthralgia: 2 (3) No. (%)
  Blood pressure decreased: 3 (5) No. (%)
  Other serious adverse events: 5 (8) No. (%)
  Dizziness: 5 (8) No. (%)
  Procedural hypotension: 2 (3) No. (%)
  Somnolence: 6 (10) No. (%)
  Vomiting: 4 (6) No. (%)
  Adverse drug reactions: 17 (27) No. (%)
  Nasopharyngitis: 3 (5) No. (%)
[2]; 1.0 μg/kg iv 3 times a week, 8 weeks, n = 62, P = .02
  Adverse events: 53 (85) No. (%)
[2]; 0.25, 0.5 and 1.0 μg/kg iv 3 times a week, 8 weeks
  changes in clinical laboratory tests, vital signs, and 12-lead electrocardiogram: No notable changes
[3]
  plasma difelikefalin concentrations in relation to body weight classification: No significant differences
[4]
  transfer to the CNS: limited
[5]
  dose response in relation to efficacy: no clear dose response
